Measurements as given in ChEMBL document CHEMBL1126605, “Antitumor agents. 139. Synthesis and biological evaluation of thiocolchicine analogs 5,6-dihydro-6(S)-(acyloxy)- and 5,6-dihydro-6(S)-[(aroyloxy)methyl]-1,2,3-trimethoxy-9-(methylthio)-8H- cyclohepta[a]naphthalen-8-ones as novel cytotoxic and antimitotic agents” (J Med Chem, 1993).

Columns and labels:
TE-671 = assay: Cytotoxicity against human central nervous system carcinoma TE671 cell line; assay type: functional; settings: read-out: ED50 (the source's name)
Tubulin [1] = target: T1, Tubulin (Bos taurus, UniProt Q6B856+Q862L2+Q862F3); assay: Evaluated for the inhibition of tubulin polymerization without pre-incubation; assay type: functional
KB = assay: Cytotoxicity against human solid tumor nasopharyngeal carcinoma KB cell line; assay type: functional; settings: read-out: ED50 (the source's name)
Tubulin (Bos taurus) = Tubulin (Bos taurus) (UniProt Q6B856+Q862L2+Q862F3); settings: at 5 µM
HCT-8 = assay: Cytotoxicity against human solid tumor Colon carcinoma HCT-8 cell line; assay type: functional; settings: read-out: ED50 (the source's name)
A549 = assay: Cytotoxicity against human solid tumor lung carcinoma A549 cell line; assay type: functional; settings: read-out: ED50 (the source's name)
Tubulin [2] = target: T1, Tubulin; assay: Inhibition of tubulin polymerization with preincubation for 15 minutes at 37 degree Centigrade prior to addition of the GTP required for polymerization; assay type: functional
P388 [3] = assay: (§1) Cytotoxicity against murine P388 leukemia cell line; assay type: functional; settings: Mus musculus, read-out: ED50 (the source's name)
Burkitts lymphoma cell = assay: Growth inhibition on human burkitt lymphoma cells after 36 h; assay type: functional, cell-based
RPMI-7951 = assay: cells; assay type: functional; settings: Homo sapiens, read-out: ED50 (the source's name)
P388 [4] = assay: as §1; assay type: functional, Homo sapiens; settings: Mus musculus, read-out: ED50 (the source's name)
Tubulin [5] = target: T1, Tubulin; assay: Compound was evaluated for the inhibition of tubulin polymerization without pre-incubation; assay type: functional
Summary of the method: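 Drug, tubulin and the GTP needed for polymerization were all mixed before the reaction mixtures were incubated at 37 °C, with no drug–tubulin preincubation. IC50 is the drug concentration inhibiting polymerization, given ± SD from at least three experiments per compound.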

Compound	IC50 (Tubulin [1]) [nM]	inhibition (Tubulin (Bos taurus)) [%]	IC50 (Tubulin [2]) [nM]	IC50 (Burkitts lymphoma cell) [nM]	EC50 (RPMI-7951) [nM]	IC50 (Tubulin [5]) [nM]	EC50 (TE-671) [nM]	EC50 (KB) [nM]	EC50 (HCT-8) [nM]	EC50 (A549)	EC50 (P388 [3]) [nM]	EC50 (P388 [4]) [nM]
COc1ccc(C(=O)OC[C@H]2Cc3cc(OC)c(OC)c(OC)c3-c3ccc(SC)c(=O)cc32)cc1	–	0	> 40000	–	806	–	2	806	3280	> 10 µg/mL	138	–
COc1cc2c(c(OC)c1OC)-c1ccc(OC)c(=O)cc1[C@@H](NC(C)=O)CC2 [COLCHICINE]	–	–	–	50	1	–	1	2	175	18 nM	–	100
CCOC(=O)OC[C@H]1Cc2cc(OC)c(OC)c(OC)c2-c2ccc(SC)c(=O)cc21	4300	60	3700	–	0.001	–	0.001	11	179	0.001 nM	16	–
COc1cc2c(ccc3cc(OC)c(OC)c(OC)c32)cc1O	–	–	–	–	–	100000	–	–	–	–	–	–
CCC(=O)OC[C@H]1Cc2cc(OC)c(OC)c(OC)c2-c2ccc(SC)c(=O)cc21	–	83	3400	–	0.093	–	0.12	93	162	220 nM	8	–
COc1cc2c(c(OC)c1OC)-c1ccc(SC)c(=O)cc1[C@@H](COC(=O)c1cccc(F)c1)C2	–	0	> 40000	–	100	–	0.02	110	161	80 nM	141	–
COc1cc2c(c(OC)c1OC)-c1ccc(SC)c(=O)cc1[C@@H](COC(=O)c1cccc(C#N)c1)C2	–	0	> 40000	–	629	–	1530	139	5780	8220 nM	99	–
COc1cc2c(cc1O)CCc1cc(OC)c(OC)c(OC)c1-2	–	–	–	–	–	> 100000	–	–	–	–	–	–
COc1cc2c(c(OC)c1OC)-c1ccc(SC)c(=O)cc1[C@@H](COC(=O)c1ccccc1F)C2	3800	91	3000	–	40	–	129	110	6400	140 nM	12	–
COc1cc2c(c(OC)c1OC)-c1ccc(SC)c(=O)cc1[C@@H](COC(=O)c1cccc([N+](=O)[O-])c1)C2	–	0	> 40000	600	1090	–	936	1050	19	1470 nM	1050	–

Continued, in another order:

IC50 (Tubulin [1]) [nM]	inhibition (Tubulin (Bos taurus)) [%]	IC50 (Tubulin [2]) [nM]	IC50 (Burkitts lymphoma cell) [nM]	EC50 (RPMI-7951) [nM]	IC50 (Tubulin [5]) [nM]	Compound	EC50 (TE-671) [nM]	EC50 (KB) [nM]	EC50 (HCT-8) [nM]	EC50 (A549)	EC50 (P388 [3]) [nM]	EC50 (P388 [4]) [nM]
3700	53	3600	60	134	–	CC(C)n1cnc2c(Nc3ccc(Br)cc3)nc(N3CCC[C@@H]3CO)nc21	26	144	160	240 nM	144	–
–	78	6600	20	114	–	COc1cc2c(c(OC)c1OC)-c1ccc(SC)c(=O)cc1[C@@H](COC(=O)c1ccc([N+](=O)[O-])cc1)C2	10	13	5670	4280 nM	10	–
–	46	4500	–	0.022	–	CCCC(=O)OC[C@H]1Cc2cc(OC)c(OC)c(OC)c2-c2ccc(SC)c(=O)cc21	23	0.13	3040	1370 nM	0.09	–
2800	91	2400	–	0.084	–	C=C1Cc2cc(OC)c(OC)c(OC)c2-c2ccc(SC)c(=O)cc21	0.084	140	196	252 nM	22	–
–	56	3400	–	144	–	COc1cc2c(c(OC)c1OC)-c1ccc(SC)c(=O)cc1[C@@H](COC(C)=O)C2	1320	132	5710	1940 nM	96	–
–	0	> 40000	–	926	–	COc1cc2c(c(OC)c1OC)-c1ccc(SC)c(=O)cc1[C@@H](COC(=O)c1ccc(F)cc1)C2	1250	1070	1970	1570 nM	81	–
–	2	> 40000	–	110	–	COc1cc2c(c(OC)c1OC)-c1ccc(SC)c(=O)cc1[C@@H](COC(=O)c1ccc(Br)cc1)C2	129	92	9200	17000 nM	110	–
